The source made the active and inactive calls.

The values that follow come from ChEMBL document CHEMBL3286252, “Synthesis, biological evaluation and structure-activity relationship of new GABA uptake inhibitors, derivatives of 4-aminobutanamides” (Eur J Med Chem, 2014).

For series [1], the system named is Mus musculus. The series is described as follows: Anticonvulsant activity against pentylenetetrazole-induced seizure in albino Swiss (CD-1) mouse assessed as decrease in mortality rate at 100 mg/kg, ip administered 60 mins prior to PTZ challenge. The format is functional. As to conditions: route intraperitoneal. A digest of the protocol:
(§1)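 Male CD-1 mice, 18–22 g, given compound or vehicle i.p. 60 min before PTZ 100 mg/kg s.c. Each mouse observed alone for 30 min for clonic seizures: whole-body clonus over 3 s with loss of righting reflex. Read-outs: latency to first clonus, number of seizure episodes, and deaths within 30 min. Groups of 7–10 mice, compared with vehicle.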

Series [2] concerns Mus musculus. The series is described as follows: Anticonvulsant activity against pentylenetetrazole-induced seizure in albino Swiss (CD-1) mouse assessed as decrease in seizure episodes at 100 mg/kg, ip administered 60 mins prior to PTZ challenge. It is filed as functional. The conditions noted are these: route intraperitoneal. A digest of the protocol:
as §1

Series [3] deals with Mus musculus. The series is described as follows: Anticonvulsant activity against pentylenetetrazole-induced seizure in albino Swiss (CD-1) mouse assessed as delay in onset of seizures at 100 mg/kg, ip administered 60 mins prior to PTZ challenge. It is filed as functional. As to conditions: route intraperitoneal. In a few lines: as §1
Series [4] concerns the target T1, GABA transporter 2 (Mus musculus, UniProt P31651).
T1 sequence (P31651 whole entry): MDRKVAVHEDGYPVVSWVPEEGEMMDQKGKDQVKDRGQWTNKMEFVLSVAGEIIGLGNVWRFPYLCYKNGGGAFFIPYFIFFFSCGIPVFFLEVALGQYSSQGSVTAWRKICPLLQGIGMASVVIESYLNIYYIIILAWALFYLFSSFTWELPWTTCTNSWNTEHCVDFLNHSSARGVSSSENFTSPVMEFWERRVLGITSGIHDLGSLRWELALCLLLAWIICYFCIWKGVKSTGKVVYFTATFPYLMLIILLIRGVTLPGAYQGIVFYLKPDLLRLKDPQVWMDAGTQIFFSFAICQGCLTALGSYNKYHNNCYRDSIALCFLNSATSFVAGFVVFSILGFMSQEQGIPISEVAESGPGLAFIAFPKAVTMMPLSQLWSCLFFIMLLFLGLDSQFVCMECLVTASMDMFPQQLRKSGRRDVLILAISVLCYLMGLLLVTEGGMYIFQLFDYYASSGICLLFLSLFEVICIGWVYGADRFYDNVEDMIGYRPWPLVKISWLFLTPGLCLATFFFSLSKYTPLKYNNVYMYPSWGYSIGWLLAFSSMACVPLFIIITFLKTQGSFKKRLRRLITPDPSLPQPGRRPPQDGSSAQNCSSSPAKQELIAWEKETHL
The series is described as follows: (§2) Inhibition of mouse GAT2 expressed in HEK293 cells assessed as decrease in [3H]GABA uptake. It is filed as cell-based.

The target in series [5] is T2, Sodium- and chloride-dependent GABA transporter 1 (Mus musculus, UniProt P31648). The series is described as follows: Inhibition of mouse GAT1 expressed in HEK293 cells assessed as decrease in [3H]GABA uptake. It is filed as cell-based.
Series [6] in a line: Retardation factor of the compound using hexane/ethanol/TEA at ratio of 7:2:1 as solvent system by thin layer chromatography. It is filed as physicochemical.
Series [7] deals with Sodium- and chloride-dependent GABA transporter 1 (Mus musculus) (UniProt P31648). The series is described as follows: Displacement of NO711 from mouse GAT1 expressed in HEK293 cells assessed as NO711 binding at 100 uM by LC-MS/MS analysis. The format is cell-based.
For series [8], the target named is T3, GABA transporter 3 (Mus musculus, UniProt P31649).
T3 sequence (P31649 whole entry): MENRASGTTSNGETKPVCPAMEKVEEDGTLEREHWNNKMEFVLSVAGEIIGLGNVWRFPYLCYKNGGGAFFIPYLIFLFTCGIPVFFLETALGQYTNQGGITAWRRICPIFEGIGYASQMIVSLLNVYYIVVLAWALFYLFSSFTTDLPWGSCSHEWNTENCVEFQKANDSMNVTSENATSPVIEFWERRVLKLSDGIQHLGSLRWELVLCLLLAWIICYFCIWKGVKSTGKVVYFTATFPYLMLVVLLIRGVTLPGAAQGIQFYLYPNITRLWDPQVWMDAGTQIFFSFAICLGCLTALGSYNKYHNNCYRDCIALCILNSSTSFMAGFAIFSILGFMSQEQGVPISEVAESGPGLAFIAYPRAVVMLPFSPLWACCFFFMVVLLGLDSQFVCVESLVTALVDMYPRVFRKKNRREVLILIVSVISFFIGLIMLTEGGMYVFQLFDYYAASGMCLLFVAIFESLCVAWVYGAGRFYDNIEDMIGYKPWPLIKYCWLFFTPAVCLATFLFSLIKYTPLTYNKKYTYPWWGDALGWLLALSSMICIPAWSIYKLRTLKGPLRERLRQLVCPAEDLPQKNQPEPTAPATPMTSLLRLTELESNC
The series is described as follows: Inhibition of mouse GAT3 expressed in HEK293 cells assessed as decrease in [3H]GABA uptake. The format is cell-based.

For series [9], the target named is T4, GABA transporter 4 (Mus musculus, UniProt P31650).
T4 sequence (P31650 whole entry): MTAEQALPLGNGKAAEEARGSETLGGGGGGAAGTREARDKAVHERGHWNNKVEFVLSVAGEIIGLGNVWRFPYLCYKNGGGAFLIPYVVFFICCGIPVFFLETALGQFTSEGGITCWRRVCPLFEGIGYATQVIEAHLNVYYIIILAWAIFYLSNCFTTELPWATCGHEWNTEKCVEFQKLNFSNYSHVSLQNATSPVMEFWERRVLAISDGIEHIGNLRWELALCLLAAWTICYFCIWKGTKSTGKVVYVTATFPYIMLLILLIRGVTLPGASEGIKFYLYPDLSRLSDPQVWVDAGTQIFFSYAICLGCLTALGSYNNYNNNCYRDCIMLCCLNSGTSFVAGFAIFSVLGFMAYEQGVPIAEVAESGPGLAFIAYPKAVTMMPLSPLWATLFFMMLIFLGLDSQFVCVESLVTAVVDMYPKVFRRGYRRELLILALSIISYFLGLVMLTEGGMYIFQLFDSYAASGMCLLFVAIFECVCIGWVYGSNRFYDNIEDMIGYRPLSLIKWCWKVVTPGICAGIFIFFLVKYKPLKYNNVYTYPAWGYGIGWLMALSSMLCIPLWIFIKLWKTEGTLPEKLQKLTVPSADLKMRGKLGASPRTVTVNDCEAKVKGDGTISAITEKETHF
The series is described as follows: Inhibition of mouse GAT4 expressed in HEK293 cells assessed as decrease in [3H]GABA uptake. The format is cell-based.

The nature of series [10]: Retardation factor of the compound using 25%NH3/MeOH/DCM/PE at ratio of 45:225:600:90 as solvent system by thin layer chromatography. The format is physicochemical.
Series [11] deals with T2, Sodium- and chloride-dependent GABA transporter 1. The series is described as follows: Displacement of NO711 from mouse GAT1 expressed in HEK293 cells by LC-MS/MS analysis. It is filed as cell-based.
Series [12] relates to Mus musculus. The series is described as follows: Antinociceptive activity in ip dosed albino Swiss (CD-1) mouse measured after 60 mins by hot plate test. It is filed as functional, organism-based. (Hot-plate and tail-flick tests time the reaction to a heat stimulus.)
Series [13] concerns Mus musculus. The series is described as follows: Anticonvulsant activity against pilocarpine-induced seizure in albino Swiss (CD-1) mouse assessed as prolongation of latency time to seizures at 200 mg/kg, ip administered 60 mins before pilocarpine challenge. It is filed as functional. The conditions noted are these: route intraperitoneal. A digest of the protocol:
(§3)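 CD-1 mice received compound or vehicle (1% Tween 80) i.p. 60 min before pilocarpine 400 mg/kg i.p. Scopolamine butylbromide 1 mg/kg i.p. was given 45 min before pilocarpine. 7–8 mice per group; Student's t-test versus vehicle; mean ± SEM.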

The subject of series [14] is Mus musculus. The series is described as follows: Anticonvulsant activity against pilocarpine-induced seizure in albino Swiss (CD-1) mouse assessed as prolongation of latency time to death at 100 mg/kg, ip administered 60 mins before pilocarpine challenge. As to conditions: route intraperitoneal. It is filed as functional. A digest of the protocol:
(§4)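 Male CD-1 mice dosed i.p. with compound or vehicle (1% Tween 80). Scopolamine butylbromide 1 mg/kg i.p. given 45 min before pilocarpine; pilocarpine 400 mg/kg i.p. given 60 min after compound. Observed 1 h. Latency to tonic-clonic seizure and latency to death recorded, cut-off 60 min. 7–8 mice per group, mean ± SEM, Student's t-test against vehicle.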

Series [15] concerns the target T5, GABA transporter 2 (Mus musculus) (UniProt P31651).
T5 sequence (whole entry): T1 sequence (P31651 whole entry)
The series is described as §2. The format is cell-based. The conditions noted are these: concentration not given here.

Series [16] has as its system Mus musculus. The series is described as follows: Antidepressant-like activity in albino Swiss (CD-1) mouse assessed as reduction in immobility time at 15 mg/kg, ip by forced swim test. It is filed as functional. The conditions noted are these: route intraperitoneal. In a few lines: (§5)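 Compound or vehicle was given i.p. 60 min before the test. Each mouse was placed for 6 min in a glass cylinder (25 cm high, 10 cm diameter) holding 10 cm of water at 23–25 C. Immobility, meaning passive floating, was timed over the final 4 min. 7–8 mice per group; ANOVA with Dunnett's test.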

For series [17], the system named is Mus musculus. The series is described as follows: Anticonvulsant activity against pilocarpine-induced seizure in albino Swiss (CD-1) mouse assessed as prolongation of latency time to seizures at 100 mg/kg, ip administered 60 mins before pilocarpine challenge. As to conditions: route intraperitoneal. It is filed as functional. In a few lines:
as §3

Series [18] relates to Mus musculus. The series is described as follows: Anticonvulsant activity against pilocarpine-induced seizure in albino Swiss (CD-1) mouse assessed as prolongation of latency time to death at 200 mg/kg, ip administered 60 mins before pilocarpine challenge. The format is functional. As to conditions: route intraperitoneal. A digest of the protocol: as §4
Series [19] deals with Mus musculus. The series is described as follows: Antidepressant-like activity in albino Swiss (CD-1) mouse assessed as reduction in immobility time at 30 mg/kg, ip by forced swim test. It is filed as functional. As to conditions: route intraperitoneal. A digest of the protocol: as §5
Series [20] deals with Mus musculus. The series is described as follows: Anticonvulsant activity in albino Swiss (CD-1) mouse assessed as current intensity required to induce 50% tonic hind limb extensions at 100 mg/kg, ip after 60 mins by electroconvulsive threshold test (reference value: 6.61 mA). The format is functional, Hindlimb. As to conditions: route intraperitoneal.

Consider `CCC1(C)CC(=O)NC1=O` (stereo not drawn) [ETHOSUXIMIDE], for which the inhibition in vivo – broadly, the percentage by which the read-out fell short of the control – at 100 mg/kg was determined as 75% in series [1] and 64% in series [2]. Moreover, in series [3], the Activity is reported as 120%.
Regarding `NCCC(NCCC=C(c1ccccc1)c1ccccc1)C(=O)NCc1ccccc1Cl` (stereo not drawn), the IC50 (as a rule, the concentration needed to halve the response being measured) is 6.92 µM in [4], 15.8 µM in series [5], 24 µM in series [8] and 10.2 µM in series [9]. Besides, the Rf in series [6] came to 0.15. In addition, in series [7], the Activity came out at 53%.
`NCCC(C(=O)NCc1ccccc1)N1CCN(C(c2ccccc2)c2ccccc2)CC1` (stereo not drawn): the IC50 in [4] is 38 µM; in series [5], 44.7 µM; in series [8] it was 26.9 µM; in series [9], 58.9 µM. Moreover, the Rf in series [10] is 0.15. In addition, in [7], the Activity amounted to 83%.
As to `CN(CCCC(c1ccccc1)c1ccccc1)C(CCN)C(=O)NCc1ccccc1` (stereo not drawn), the 50% inhibitory concentration (IC50) in series [4] is 9.55 µM; in series [5] it was 22.4 µM; in series [8], 29.5 µM; in series [9], 25.7 µM. In series [11], the Ki (usually a dissociation constant, usually derived from enzyme kinetics or from competition with a known ligand) is 30.9 µM. Also, the Rf in [6] stood at 0.12.
In the case of `CN(CCCC(c1ccccc1)c1ccccc1)C(CCN)C(=O)NCc1ccc(F)cc1` (stereo not drawn), the half-inhibitory concentration (IC50) is 11.5 µM in series [4], 16.6 µM in series [5], 26.9 µM in [8] and 13.5 µM in series [9]. Moreover, the Ki in [11] was 21.4 µM. Further, in [6], the Rf is on record as 0.22.
Take `Cc1ccc(CNC(=O)C(CCN)NCCC=C(c2ccccc2)c2ccccc2)cc1` (stereo not drawn): the IC50 was 8.91 µM in series [4], 19.5 µM in [5], 29.5 µM in series [8] and 15.1 µM in series [9]. The Ki in [11] was 11 µM. Further, the Rf in series [6] was 0.16.
As for `Cc1ccc(CNC(=O)C(CCN)N(C)CCCC(c2ccccc2)c2ccccc2)cc1` (stereo not drawn), the IC50 in series [4] was 14.1 µM; in series [5], 12.3 µM; in series [8], 22.9 µM; in [9] it was 8.32 µM. This compound also showed a Ki in series [11] of 15.5 µM. For the same compound, in series [6], the Rf is on record as 0.17.
Turning to `COc1ccc(C(OCCN2CCC[C@H](C(=O)O)C2)(c2ccc(OC)cc2)c2ccc(OC)cc2)cc1`, the outcome in series [12] was inactive. Moreover, the Activity was 258.9% in series [13], 243.8% in series [14], 158% in [17] and 202.7% in [18]. For the same compound, in [15], the inhibition (as a rule, the percentage by which the read-out fell short of the control) is 56%. In addition, the inhibition in vivo at 15 mg/kg in [16] came to 12.1%. Further, in [19], the inhibition in vivo at 30 mg/kg came to 19.9%. Further, the CS50 in series [20] is 7.95 mA.
